Laboratory results taken from ChEMBL document CHEMBL1287658, “Reinvestigation of structure-activity relationship of methoxylated chalcones as antimalarials: synthesis and evaluation of 2,4,5-trimethoxy substituted patterns as lead candidates derived from abundantly available natural β-asarone” (Eur J Med Chem, 2010).
Calls of active or inactive are those of the source. No cut-off for these calls is given here.

What was measured:
Plasmodium falciparum [1] = test: Inhibition of Plasmodium falciparum-mediated human hemoglobin degradation at 100 uM; format: functional, organism-based
Plasmodium falciparum [2] = test: Antimalarial activity against chloroquine-sensitive Plasmodium falciparum 3D7 infected in human O+ erythrocytes after 72 hrs by SYBR Green-1 fluorescence based assay; format: functional, organism-based; conditions: 3D7, 72 h
In short: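 P. falciparum 3D7 kept in O+ human erythrocytes, 4% hematocrit, RPMI 1640 with Albumax, hypoxanthine and gentamicin, 37 °C under 5% O2/5% CO2/90% N2. Sorbitol-synchronized rings were plated at 2% hematocrit, 1% parasitemia with drug 0–10^-4 M (0.4% DMSO final), triplicate wells, 72 h. SYBR Green I read at ex 497/em 520 nm. IC50 by visual matching of 50% growth inhibition.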

L929 = test: Cytotoxicity against mouse L929 cells assessed as cell viability after 24 hrs by MTT assay; format: cell-based; conditions: l929, 24 h
In short: (§1)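 HeLa and L929 cells were grown in RPMI with 10% FBS, seeded at 10⁴ cells/well overnight, then exposed to drug for 24 h at 37 °C, 5% CO2. DMSO at 10% final was the positive control. MTT was added for 4 h, then formazan was dissolved in DMSO and read at 570 nm. TC50 was taken from dose-response curves.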

HeLa = test: Cytotoxicity against human HeLa cells assessed as cell viability after 24 hrs by MTT assay; format: cell-based; in short: as §1
[3] = Selectivity index, ratio of TC50 for mice (Mus musculus) L929 cells to IC50 for Plasmodium falciparum 3D7; format: toxicity, cell-based
In short: (§2)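 Selectivity index was TC50 (24 h MTT in HeLa or L929) divided by IC50 against 3D7 (72 h SYBR Green I growth assay).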

[4] = Selectivity index, ratio of TC50 for human HeLa cells to IC50 for Plasmodium falciparum 3D7; format: toxicity, cell-based; in short: as §2
Plasmodium falciparum [5] = test: Resistance index, ratio of IC50 for Plasmodium falciparum Dd2 to IC50 for Plasmodium falciparum 3D7; format: functional
In short: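 Ratio of IC50 against Dd2 to IC50 against 3D7. Both IC50s come from the same 72 h SYBR Green I assay: sorbitol-synchronised rings, 2% hematocrit, 1% parasitemia, 0 to 10^-4 M in triplicate, 0.4% final DMSO. Each IC50 taken by visual matching of 50% growth inhibition.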

Plasmodium falciparum [6] = test: Antimalarial activity against chloroquine-resistant Plasmodium falciparum Dd2 infected in human O+ erythrocytes after 72 hrs by SYBR Green-1 fluorescence based assay; format: functional, organism-based; conditions: Dd2, 72 h
In short: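 Ring-stage culture (5% sorbitol synchronised) plated at 2% hematocrit, 1% parasitemia in RPMI 1640 with 0.5% Albumax, hypoxanthine, gentamicin; 37 °C, 5% O2/5% CO2/90% N2. Compounds from DMSO stock, final 0.4% DMSO, 0 to 10^-4 M, triplicate wells. 72 h, then SYBR Green I fluorescence (ex 497/em 520 nm). IC50 by visual matching of 50% growth inhibition.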

For `C=CC(C)(C)c1cc(/C=C/C(=O)c2ccc(O)cc2)c(OC)cc1O` [LICOAGROCHACONE A], the inhibition (Plasmodium falciparum [1]) was “inactive” and the IC50 (Plasmodium falciparum [2]) was 4.1 µM.

For `COc1cc(OC)c(OC)cc1/C=C/C=C/C(=O)c1ccc(Br)cc1`, the inhibition (Plasmodium falciparum [1]) was “inactive” and the IC50 (Plasmodium falciparum [2]) was 12.2 µM.

For `COc1ccc(C(=O)/C=C/c2cc(OC)c(OC)cc2OC)cc1`, the inhibition (Plasmodium falciparum [1]) was “inactive” and the IC50 (Plasmodium falciparum [2]) was 11.5 µM.

In the case of `O=C(/C=C/c1ccc(Cl)cc1)c1ccc(Cl)cc1` [4',4-DICHLOROCHALCONE], the inhibition (Plasmodium falciparum [1]) is reported as “inactive” and the IC50 (Plasmodium falciparum [2]) is reported as 65 µM.

In the case of `COc1cc(OC)c(/C=C/C(=O)c2ccc(Cl)cc2)c(OC)c1`, the inhibition (Plasmodium falciparum [1]) is reported as “inactive” and the IC50 (Plasmodium falciparum [2]) is reported as 8 µM.

With `O=C(/C=C/c1ccc(Cl)cc1)c1ccc2c(c1)OCO2` the inhibition (Plasmodium falciparum [1]) was “inactive” and the IC50 (Plasmodium falciparum [2]) was 97.9 µM.

With `COc1cc(OC)c(OC)cc1/C=C/C(=O)c1ccc(C#N)cc1` the inhibition (Plasmodium falciparum [1]) was “inactive” and the IC50 (Plasmodium falciparum [2]) was over 100 µM.

In the case of `COc1cc(OC)c(OC)cc1CCC(=O)c1ccc(Cl)cc1`, the inhibition (Plasmodium falciparum [1]) is reported as “inactive” and the IC50 (Plasmodium falciparum [2]) is reported as 64 µM.

For `C=CCOc1ccc(C(=O)/C=C/c2ccc(Cl)cc2)cc1`, the inhibition (Plasmodium falciparum [1]) was “inactive” and the IC50 (Plasmodium falciparum [2]) was 75 µM.

With `COc1ccc(/C=C/C(=O)c2ccc(Cl)cc2)cc1` the inhibition (Plasmodium falciparum [1]) was “inactive” and the IC50 (Plasmodium falciparum [2]) was 28.8 µM.

In the case of `O=C(/C=C/c1ccc(Cl)cc1)c1ccc(Br)cc1`, the inhibition (Plasmodium falciparum [1]) is reported as “inactive” and the IC50 (Plasmodium falciparum [2]) is reported as 50 µM.

In the case of `COc1ccc(/C=C/C(C)=O)c(OC)c1`, the inhibition (Plasmodium falciparum [1]) is reported as “inactive” and the IC50 (Plasmodium falciparum [2]) is reported as 48.5 µM.

In the case of `CCN(CC)CCCC(C)Nc1ccnc2cc(Cl)ccc12` (centres undefined), the inhibition (Plasmodium falciparum [1]) is reported as “inactive”.

With `COc1cc(OC)c(OC)cc1/C=C/C(=O)/C=C/c1ccc(Br)cc1` the inhibition (Plasmodium falciparum [1]) was “inactive” and the IC50 (Plasmodium falciparum [2]) was 18 µM.

With `O=C(/C=C/c1ccco1)c1ccc([N+](=O)[O-])cc1` the inhibition (Plasmodium falciparum [1]) was “inactive” and the IC50 (Plasmodium falciparum [2]) was over 200 µM.

For `O=C(/C=C/c1cccs1)c1ccc([N+](=O)[O-])cc1`, the inhibition (Plasmodium falciparum [1]) was “inactive” and the IC50 (Plasmodium falciparum [2]) was 170 µM.

In the case of `COc1ccc(C(=O)/C=C/c2ccc(Cl)c(Cl)c2)cc1`, the inhibition (Plasmodium falciparum [1]) is reported as “inactive” and the IC50 (Plasmodium falciparum [2]) is reported as over 200 µM.

With `COc1cc(OC)c(OC)cc1/C=C/C(=O)c1ccc([N+](=O)[O-])cc1` the inhibition (Plasmodium falciparum [1]) was “inactive” and the IC50 (Plasmodium falciparum [2]) was over 200 µM.

For `COc1cc(OC)c(OC)cc1/C=C/C(=O)c1ccc(I)cc1`, the inhibition (Plasmodium falciparum [1]) was “inactive”, the Activity (L929) was “Non-toxic” and the Activity (HeLa) was “Non-toxic”. For the same compound, the selectivity ratio [3] was over 50, the selectivity ratio [4] was 50 and the “Ratio IC50” value (Plasmodium falciparum [5]) was 3.7. The IC50 (Plasmodium falciparum [6]) was 7.5 µM and the IC50 (Plasmodium falciparum [2]) was 2 µM.

In the case of `COc1cc(OC)c(OC)cc1/C=C/C(=O)c1ccc(Cl)cc1`, the inhibition (Plasmodium falciparum [1]) is reported as “inactive”, the selectivity ratio [3] is reported as 8.3 and the selectivity ratio [4] is reported as 9. For the same compound, the “Ratio IC50” value (Plasmodium falciparum [5]) was 1.7, the IC50 (Plasmodium falciparum [6]) was 6.9 µM and the IC50 (Plasmodium falciparum [2]) was 4 µM.

In the case of `COc1ccc(/C=C/C(=O)c2ccc(Cl)cc2)c(OC)c1`, the inhibition (Plasmodium falciparum [1]) is reported as “inactive”, the selectivity ratio [3] is reported as 14.6 and the selectivity ratio [4] is reported as over 16.6. The “Ratio IC50” value (Plasmodium falciparum [5]) was 1.1, the IC50 (Plasmodium falciparum [6]) was 6.8 µM and the IC50 (Plasmodium falciparum [2]) was 6 µM.

In the case of `COc1cc(OC)c(OC)cc1/C=C/C(=O)c1ccc(-c2ccc(Br)cc2)cc1`, the inhibition (Plasmodium falciparum [1]) is reported as “inactive” and the IC50 (Plasmodium falciparum [2]) is reported as 47 µM.

In the case of `COc1cc(OC)c(OC)cc1/C=C/C(=O)c1ccc(Cl)c(Cl)c1`, the inhibition (Plasmodium falciparum [1]) is reported as “inactive” and the IC50 (Plasmodium falciparum [2]) is reported as over 20 µM.

In the case of `COc1cc(OC)c(OC)cc1/C=C/C(=O)c1ccc(OC)c(OC)c1OC`, the inhibition (Plasmodium falciparum [1]) is reported as “inactive” and the IC50 (Plasmodium falciparum [2]) is reported as 7.8 µM.

For `COc1cc(OC)c(OC)cc1CCC(O)c1ccc(Cl)cc1` (centres undefined), the inhibition (Plasmodium falciparum [1]) was “inactive” and the IC50 (Plasmodium falciparum [2]) was 50 µM.

In the case of `O=C(/C=C/c1ccc(Cl)cc1)c1ccc([N+](=O)[O-])cc1`, the inhibition (Plasmodium falciparum [1]) is reported as “inactive” and the IC50 (Plasmodium falciparum [2]) is reported as 78 µM.

With `C=CCn1cc(C(CC(=O)c2ccc(Cl)cc2)c2cc(OC)c(OC)cc2OC)c2ccccc21` (centres undefined) the inhibition (Plasmodium falciparum [1]) was “inactive” and the IC50 (Plasmodium falciparum [2]) was 8.4 µM.

In the case of `COc1cc(/C=C/C(=O)c2ccc(Cl)cc2)cc(OC)c1OC`, the inhibition (Plasmodium falciparum [1]) is reported as “inactive”, the selectivity ratio [3] is reported as 2.8 and the selectivity ratio [4] is reported as 3. The “Ratio IC50” value (Plasmodium falciparum [5]) was 2.5, the IC50 (Plasmodium falciparum [6]) was 11.5 µM and the IC50 (Plasmodium falciparum [2]) was 4.6 µM.

In the case of `COc1ccc(C(=O)/C=C/c2ccc(Cl)cc2)cc1`, the inhibition (Plasmodium falciparum [1]) is reported as “inactive” and the IC50 (Plasmodium falciparum [2]) is reported as 88 µM.

For `O=C(/C=C/c1ccc(Cl)cc1)c1ccc(O)cc1`, the inhibition (Plasmodium falciparum [1]) was “inactive” and the IC50 (Plasmodium falciparum [2]) was 30 µM.

In the case of `C=CCn1cc(/C(=C\C(=O)c2ccc(Br)cc2)c2cc(OC)c(OC)cc2OC)c2ccccc21`, the inhibition (Plasmodium falciparum [1]) is reported as “inactive” and the IC50 (Plasmodium falciparum [2]) is reported as 17.5 µM.

With `COc1cc(OC)c(OC)cc1/C=C/C(=O)c1ccc(Br)cc1` the inhibition (Plasmodium falciparum [1]) was “inactive”, the Activity (L929) was “Non-toxic” and the Activity (HeLa) was “Non-toxic”. For the same compound, the selectivity ratio [3] was 55.6, the selectivity ratio [4] was 31.7 and the “Ratio IC50” value (Plasmodium falciparum [5]) was 2.8. It also gave an IC50 (Plasmodium falciparum [6]) of 5 µM and an IC50 (Plasmodium falciparum [2]) of 1.8 µM.

For `COc1cc(OC)c(C(CC(=O)c2ccc(Cl)cc2)c2c[nH]c3ccccc23)cc1OC` (centres undefined), the inhibition (Plasmodium falciparum [1]) was “inactive” and the IC50 (Plasmodium falciparum [2]) was 8.6 µM.
